An excerpt weighted towards active compounds, which were near 1% of everything screened.
RAD52 inh = blocks human RAD52 DNA annealing; inhibition, % at 18.7 µM; hit rate 0.46% among 360,000; P43351; recombinant RAD52 DNA annealing, FRET fluorescence; AID 651710;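 active = every replicate showing at least 50% inhibition; inconclusive = mean inhibition at least 50% but not in every replicate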
CAL PDZ FP-1 = inhibitors of human CAL PDZ peptide binding | hit rate 0.02% among 330,000 | Q9HD26 | purified CAL PDZ, TMR-peptide fluorescence polarization, 1 h | inhibition, % at 20 µM | AID 504414;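 active = highest replicate inhibition of at least 40%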
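material = purified tagged CAL PDZ domain construct (CerCALP) | buffer or medium = sodium phosphate/NaCl buffer pH 7.4 with TCEP, IgG, Thesit | reagent = TMR-labelled reporter peptide T*-PRC34 bound in PDZ groove | incubation = 1 h room-temperature incubation prior to read | measured by = fluorescence polarization (mP) | evaluation = percent inhibition from loss of millipolarization | control set = unlabelled peptide and DMSO controls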
PDI turbidity = PDI (human) enzyme inhibition; PDI insulin aggregation turbidity, A650, 90 min; inhibition, % at 10 µM; hit rate 0.052% among 350,000; AID 588391;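 active = mean inhibition across replicates of 30% or more, whatever share of single replicates reach that level; inconclusive = mean inhibition below 30% while every single replicate reaches 30%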
Target sequence (P07237 whole entry, looked up): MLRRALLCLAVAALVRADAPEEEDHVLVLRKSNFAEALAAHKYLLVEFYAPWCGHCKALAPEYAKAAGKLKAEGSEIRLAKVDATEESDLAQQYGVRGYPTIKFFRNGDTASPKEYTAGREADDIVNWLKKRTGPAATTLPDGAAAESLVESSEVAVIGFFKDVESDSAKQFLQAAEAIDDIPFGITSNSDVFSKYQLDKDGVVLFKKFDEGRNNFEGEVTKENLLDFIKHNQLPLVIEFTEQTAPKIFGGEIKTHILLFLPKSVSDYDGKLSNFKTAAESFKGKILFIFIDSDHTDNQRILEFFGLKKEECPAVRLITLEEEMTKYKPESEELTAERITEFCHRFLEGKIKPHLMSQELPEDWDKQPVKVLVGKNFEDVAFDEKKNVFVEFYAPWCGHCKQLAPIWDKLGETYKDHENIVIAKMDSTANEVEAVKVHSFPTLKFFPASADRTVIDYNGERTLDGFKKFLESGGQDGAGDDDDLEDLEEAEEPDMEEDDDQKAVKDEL
RAD54 inh = blocks human RAD54 Holliday junction branch migration. hit rate 0.14% among 360,000. FAM/BHQ fluorescence. inhibition, % at 10.4 µM;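 active = mean normalized replicate activity at least 40 and at least half of replicates scoring 40 or more; inconclusive = only one of the two criteria met; inactive = mean below 40 and under half of replicates reaching 40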;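 also: inhibitors cause a drop in the FAM fluorescence signal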
CAL PDZ FP-2 = blocks peptide binding to the human CAL PDZ domain. Q9HD26. purified CAL PDZ, TMR-peptide fluorescence polarization, 1 h. inhibition, % at 24.9 µM. hit rate 0.92% among 300,000;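 active = mean inhibition of at least 30% with at least half of replicates also reaching 30%; inconclusive = no clear call, values can overlap the other calls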
ERp5 inh = ERp5 (human) disulfide isomerase inhibition; Q15084; ERp5 insulin aggregation, absorbance 650 nm, 90 min; inhibition, % at 9.99 µM; hit rate 0.05% among 350,000;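 active = mean replicate inhibition above about 25%, with every replicate also reaching it, limit read from the data, passing the limit was not always enough; inconclusive = only one of those two criteria met; inactive = neither criterion met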
Numbers stand for hits; – = inactive; ? = inconclusive; · = no result shown; + = active, no number; ! = a repeat was not active.

SMILES	RAD52 inh	CAL PDZ FP-1	PDI turbidity	RAD54 inh	CAL PDZ FP-2	ERp5 inh
Nc1ccc(Oc2cccc(Oc3ccc(N)cc3)c2)cc1	–	–	–	·	39	–
CC(C)NC(=O)N(C)C[C@@H]1Oc2c(NC(=O)Nc3ccc(C(F)(F)F)cc3)cccc2C(=O)N([C@H](C)CO)C[C@H]1C	–	·	·	–	·	–
C[C@@H]1CN([C@H](C)CO)C(=O)c2cc(NC(=O)Nc3ccccc3)ccc2O[C@@H](C)CCCCO[C@@H]1CN(C)Cc1ccc2c(c1)OCO2	–	·	·	–	·	–
NCCCCNCCCN	–	–	–	–	–	–
O=C(COc1ccc(-c2nnco2)cc1)N1CCN(S(=O)(=O)c2ccc3ccccc3c2)CC1	·	–	–	–	42.3	·
C[C@H](CO)N1C[C@H](C)[C@H](CN(C)Cc2ccc(F)cc2)Oc2cc(C#CC3CC3)ccc2S1(=O)=O	–	·	·	–	·	–
Cc1ccc(Cn2c(=O)n(CCC(=O)NCc3ccc4c(c3)OCO4)c(=O)c3ccccc32)cc1	·	–	–	–	66	·
COc1ccc(NC(=O)N(C)C[C@@H]2Oc3cc(-c4ccncc4)ccc3S(=O)(=O)N([C@H](C)CO)C[C@@H]2C)cc1	–	·	·	–	·	–
O=C(OCC(=O)N1CCc2ccccc2C1)c1cccnc1Cl	–	–	–	–	71.2	–
Cc1ccc(C)c(OCC(=O)Nc2ccc3c(c2)OCO3)c1	–	–	–	·	–	–
CC(C)(C)NC(=O)/C(=C/c1ccccc1F)NC(=O)c1ccc([N+](=O)[O-])cc1	–	–	–	·	–	–
O=C(CCCCn1c(=O)[nH]c2ccccc2c1=O)NCCC1=CCCCC1	·	–	–	–	83	·
COc1ccc(C2c3ccc(O)cc3Oc3ncn4nc(-c5cccnc5)nc4c32)cc1OC (centres undefined)	–	–	41	·	–	–
Cn1cnnc1SCC(=O)Nc1ccc(OCc2ccccc2)cc1	–	–	–	·	41	–
COc1ccc(-c2ccc(SCC(=O)c3ccccc3)nn2)cc1OC	–	–	–	–	71.1	–
CN(C(=O)c1cccc(C(F)(F)F)c1)C1CCCc2ccccc21 (centres undefined)	–	–	–	–	52	–
CCCN1CCN(CCCNC(=O)CN2C(=O)C(CC)Oc3ccccc32)CC1 (centres undefined)	–	–	–	–	–	–
C[C@@H]1CN([C@H](C)CO)C(=O)c2cc(Br)cnc2O[C@@H]1CN(C)Cc1cccc(F)c1	–	·	·	–	·	–
O=C(Cn1cccc1C(=O)c1ccccc1)NCc1ccccc1Cl	–	–	–	–	+	–
COc1ccccc1NC(=O)N1CC[C@H]2[C@@H]1c1cc(C#Cc3ccc(F)cc3)ccc1N(C)[C@H]2CO	74.4	·	·	–	·	–
CC1=NC(C)(C)Cc2cc(C)c(C)cc21	–	–	–	·	54	?
Cc1cc(C)n(CC(O)COc2ccccc2[N+](=O)[O-])n1 (centres undefined)	·	–	–	·	–	·
Cc1nnsc1C(=O)Nc1cccc(Cl)c1	–	–	–	–	74	–
Cc1ccc2ccc(C(Nc3ccccc3)c3ccccc3)c(O)c2n1 (centres undefined)	–	·	·	·	·	–
C[C@@H]1CN([C@H](C)CO)C(=O)c2cccc(NS(=O)(=O)c3cccs3)c2O[C@H]1CN(C)S(=O)(=O)c1ccccc1	–	·	·	–	·	–
SMILES	RAD52 inh	CAL PDZ FP-1	PDI turbidity	RAD54 inh	CAL PDZ FP-2	ERp5 inh
COc1ccc(N(CC(=O)N2CCCCCC2)S(=O)(=O)c2ccc(OC)c(OC)c2)cc1	–	–	–	–	51.2	–
CCCc1nnc(NC(=O)c2cc3ccccc3oc2=O)s1	·	·	–	–	–	·
CCCCc1c(O)nc(SCC(=O)N2CCCCC2)n(-c2ccccc2C)c1=O	·	–	–	·	53.9	·
COc1ccc(NC(=O)N2[C@@H]3CNC[C@H]2C3c2ccc(-c3cccc(OC)c3)cc2)cc1 (some centres undefined)	–	·	·	·	·	–
O=c1nccc(Nc2ccccc2)[nH]1	–	–	–	–	63	–
O=C(C[C@H]1C=C[C@H](NC(=O)C2CC2)[C@@H](CO)O1)Nc1ccccc1	–	·	·	–	·	–
O=C1CC(c2ccccc2)=C(c2ccccc2)C1	–	50.2	–	–	–	–
COc1ccccc1Oc1coc2cc(OC(=O)N3CCOCC3)ccc2c1=O	·	102	–	–	–	·
O=C1NCCCC1C(=O)N/N=C/c1cc([N+](=O)[O-])ccc1O (centres undefined)	–	–	–	–	–	–
CN(C)C(=O)c1ccc(-c2ccc([C@@H]3[C@@H](CO)N4C(=O)CN(C(=O)C5CC5)C[C@H]34)cc2)cc1	–	·	·	·	·	–
C[C@@H]1CN([C@H](C)CO)C(=O)c2cc(NC(=O)Nc3ccccc3)ccc2O[C@@H](C)CCCCO[C@H]1CN(C)Cc1ccc2c(c1)OCO2	61.4	·	·	–	·	–
C[C@@H]1CCCCO[C@@H](CN(C)C(=O)Nc2ccccc2)[C@@H](C)CN([C@@H](C)CO)C(=O)c2cc(NC(=O)NC3CCCCC3)ccc2O1	–	·	·	–	·	–
CNC[C@H]1Oc2ccc(NC(=O)Nc3ccc(C(F)(F)F)cc3)cc2C(=O)N([C@@H](C)CO)C[C@@H]1C	–	·	·	–	·	–
CC(=NO)C1CCC2C3CCC4=CC(=NO)CCC4(C)C3C(=O)CC12C (centres undefined)	–	–	37	–	–	–
CN(C)CC#Cc1ccc([C@@H]2[C@@H](CO)N3CCCCN(C(=O)CN(C)C)C[C@@H]23)cc1	71.4	·	·	–	·	–
O=C(C[C@H]1CC[C@H]2[C@@H](COC[C@@H](O)CN2C(=O)c2ccccc2)O1)Nc1ccccc1	–	·	·	–	·	–
C[C@@H]1CCCCO[C@H](CN(C)C(=O)NC2CCCCC2)[C@@H](C)CN([C@H](C)CO)C(=O)c2cc(NC(=O)CCCN(C)C)ccc2O1	–	·	·	–	·	–
Cc1cc(C)c(S(=O)(=O)NCC23C=CC(O2)C2C(=O)N(c4ccccc4)C(=O)C23)c(C)c1 (centres undefined)	·	–	–	–	43	·
C[C@@H]1CCCCO[C@@H](CN(C)C(=O)Nc2cccc3ccccc23)[C@@H](C)CN([C@H](C)CO)C(=O)c2cc(NS(=O)(=O)c3cn(C)cn3)ccc2O1	·	·	·	–	·	·
CNC[C@@H]1Oc2ccc(NC(=O)Nc3ccc(C(F)(F)F)cc3)cc2CC(=O)N([C@H](C)CO)C[C@H]1C	–	·	·	–	·	–
COc1ccccc1CNc1cccc(C)n1	–	·	–	–	·	–
C[C@]12c3[nH]c4cc(-c5ccco5)ccc4c3CCN1C(=O)[C@@H](CC(=O)NCCN1CCOCC1)C[C@@H]2C(=O)N1CCCCC1	–	–	–	–	48	–
O=S(=O)(c1ccc(F)cc1)N1C[C@@H]2N[C@H](C1)C2c1ccc(-c2ccc(F)cc2)cc1 (some centres undefined)	87!	·	·	·	·	–

Assay outcomes: PubChem, Broad Institute
